# Residue numbers refer to the chain shown, from its start.
# Experiments:
# Settings in all cases: stereoisomer not certain
# [1] = target: T1, OR1D2 (Homo sapiens) (UniProt P34982)
# T1 sequence (whole entry): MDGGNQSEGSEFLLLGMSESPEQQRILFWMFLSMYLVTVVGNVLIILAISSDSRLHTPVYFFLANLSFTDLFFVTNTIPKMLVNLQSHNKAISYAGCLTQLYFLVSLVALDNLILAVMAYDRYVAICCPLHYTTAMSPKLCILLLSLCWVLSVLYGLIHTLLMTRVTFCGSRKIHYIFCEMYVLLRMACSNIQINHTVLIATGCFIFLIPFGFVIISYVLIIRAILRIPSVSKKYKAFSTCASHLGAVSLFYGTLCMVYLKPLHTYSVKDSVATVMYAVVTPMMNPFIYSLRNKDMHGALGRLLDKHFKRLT
# Procedure, shortened: (§1)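 Transient luciferase assays in mammalian cell lines were common, though methods varied by source. The values come from published papers and their supplementary material, with extra details from the original authors when needed. Responsive refers to a measured signal the original authors judged statistically different from baseline, and non-responsive (inactive) to the remainder.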
# [2] = tested on: T2, OR1B1
# T2 sequence (whole entry): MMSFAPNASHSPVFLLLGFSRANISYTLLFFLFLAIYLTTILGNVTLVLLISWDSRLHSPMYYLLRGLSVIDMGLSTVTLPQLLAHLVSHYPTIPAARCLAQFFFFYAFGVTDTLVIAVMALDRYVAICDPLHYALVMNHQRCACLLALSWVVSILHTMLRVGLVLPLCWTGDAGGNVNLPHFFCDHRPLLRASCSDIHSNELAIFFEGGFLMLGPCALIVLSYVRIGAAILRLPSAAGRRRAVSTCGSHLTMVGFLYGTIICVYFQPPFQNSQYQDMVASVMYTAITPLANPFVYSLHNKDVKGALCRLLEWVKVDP
# Procedure, shortened: as §1
# [3] = target: T3, OR1C1 (Homo sapiens) (UniProt Q15619)
# T3 sequence (whole entry): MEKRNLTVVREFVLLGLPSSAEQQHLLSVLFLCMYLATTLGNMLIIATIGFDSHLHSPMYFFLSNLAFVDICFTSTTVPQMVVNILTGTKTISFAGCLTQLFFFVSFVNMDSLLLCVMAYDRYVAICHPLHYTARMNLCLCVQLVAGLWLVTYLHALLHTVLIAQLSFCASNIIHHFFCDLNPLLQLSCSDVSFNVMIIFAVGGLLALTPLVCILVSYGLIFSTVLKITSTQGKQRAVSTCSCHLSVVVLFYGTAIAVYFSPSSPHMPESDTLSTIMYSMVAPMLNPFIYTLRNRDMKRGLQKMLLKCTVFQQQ
# Procedure, shortened: as §1
# [4] = target: T4, OR1D5 (Homo sapiens) (UniProt P58170)
# T4 sequence (whole entry): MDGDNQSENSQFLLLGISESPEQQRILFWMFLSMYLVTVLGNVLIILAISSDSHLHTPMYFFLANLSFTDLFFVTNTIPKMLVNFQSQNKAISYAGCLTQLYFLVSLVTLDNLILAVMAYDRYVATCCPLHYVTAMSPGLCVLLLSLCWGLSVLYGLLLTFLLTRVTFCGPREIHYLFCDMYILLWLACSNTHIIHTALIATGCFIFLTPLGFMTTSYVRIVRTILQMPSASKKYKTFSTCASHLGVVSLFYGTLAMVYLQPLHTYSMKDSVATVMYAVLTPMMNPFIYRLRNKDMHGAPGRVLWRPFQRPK
# Procedure, shortened: as §1
# [5] = target: T5, OR1E1 (Homo sapiens) (UniProt P30953)
# T5 sequence (whole entry): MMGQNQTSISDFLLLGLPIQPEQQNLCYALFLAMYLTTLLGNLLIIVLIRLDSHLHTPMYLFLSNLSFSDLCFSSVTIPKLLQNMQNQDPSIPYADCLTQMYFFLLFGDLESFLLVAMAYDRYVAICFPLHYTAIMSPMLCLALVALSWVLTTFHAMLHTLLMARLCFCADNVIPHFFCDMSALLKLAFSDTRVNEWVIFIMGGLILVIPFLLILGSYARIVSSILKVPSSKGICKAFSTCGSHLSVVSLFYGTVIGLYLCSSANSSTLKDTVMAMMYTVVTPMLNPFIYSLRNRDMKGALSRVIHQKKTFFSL
# Procedure, shortened: as §1
# [6] = target: T6, OR1E2 (Homo sapiens) (UniProt P47887)
# T6 sequence (whole entry): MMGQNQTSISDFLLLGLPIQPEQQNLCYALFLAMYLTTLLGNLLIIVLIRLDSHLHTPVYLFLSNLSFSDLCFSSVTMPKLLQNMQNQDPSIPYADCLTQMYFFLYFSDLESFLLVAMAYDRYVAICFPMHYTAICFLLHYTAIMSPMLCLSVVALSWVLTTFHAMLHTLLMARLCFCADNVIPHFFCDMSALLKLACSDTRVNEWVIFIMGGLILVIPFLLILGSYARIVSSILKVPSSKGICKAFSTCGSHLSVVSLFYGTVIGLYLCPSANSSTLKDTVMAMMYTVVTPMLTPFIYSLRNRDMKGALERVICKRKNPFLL
# Procedure, shortened: as §1
# [7] = tested on: T7, OR1E2
# T7 sequence (whole entry): T6 sequence (whole entry) with C27R
# Procedure, shortened: as §1
# [8] = target: T8, OR1F1 (Homo sapiens) (UniProt O43749)
# T8 sequence (whole entry): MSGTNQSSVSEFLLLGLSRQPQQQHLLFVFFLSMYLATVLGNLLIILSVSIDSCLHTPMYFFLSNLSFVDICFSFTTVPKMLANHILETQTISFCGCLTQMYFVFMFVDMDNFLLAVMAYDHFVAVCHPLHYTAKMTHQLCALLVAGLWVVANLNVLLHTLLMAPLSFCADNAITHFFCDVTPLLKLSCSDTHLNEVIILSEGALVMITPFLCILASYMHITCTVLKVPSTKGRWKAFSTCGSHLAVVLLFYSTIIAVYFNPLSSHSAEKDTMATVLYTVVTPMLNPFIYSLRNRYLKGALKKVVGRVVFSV
# Procedure, shortened: as §1
# [9] = tested on: OR1A2 S155N
# Sequence of OR1A2 S155N (as listed by the source, stated change not applied): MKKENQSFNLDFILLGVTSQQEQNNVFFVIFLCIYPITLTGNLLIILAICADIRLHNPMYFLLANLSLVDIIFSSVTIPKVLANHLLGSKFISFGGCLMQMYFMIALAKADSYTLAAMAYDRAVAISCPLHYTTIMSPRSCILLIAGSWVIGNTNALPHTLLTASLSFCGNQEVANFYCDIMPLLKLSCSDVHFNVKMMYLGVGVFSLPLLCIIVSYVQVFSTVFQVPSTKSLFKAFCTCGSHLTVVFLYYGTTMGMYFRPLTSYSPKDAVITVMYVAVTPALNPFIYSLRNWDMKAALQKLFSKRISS
# Procedure, shortened: as §1
# [10] = tested on: OR1A2 T154A S155N
# Procedure, shortened: as §1
# [11] = tested on: OR1A2 T154A
# Sequence of OR1A2 T154A (as listed by the source, stated change not applied): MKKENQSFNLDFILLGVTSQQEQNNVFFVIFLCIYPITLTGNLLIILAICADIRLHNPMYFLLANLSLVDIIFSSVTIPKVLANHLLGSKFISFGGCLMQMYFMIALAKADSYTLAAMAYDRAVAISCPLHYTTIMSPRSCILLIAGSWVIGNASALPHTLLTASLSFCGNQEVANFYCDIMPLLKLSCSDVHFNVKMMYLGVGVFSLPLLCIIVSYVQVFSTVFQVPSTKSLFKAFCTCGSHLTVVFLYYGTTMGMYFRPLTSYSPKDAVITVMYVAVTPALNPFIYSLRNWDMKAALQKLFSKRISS
# Procedure, shortened: as §1
# [12] = tested on: OR1A2 T254V
# Sequence of OR1A2 T254V (as listed by the source, stated change not applied): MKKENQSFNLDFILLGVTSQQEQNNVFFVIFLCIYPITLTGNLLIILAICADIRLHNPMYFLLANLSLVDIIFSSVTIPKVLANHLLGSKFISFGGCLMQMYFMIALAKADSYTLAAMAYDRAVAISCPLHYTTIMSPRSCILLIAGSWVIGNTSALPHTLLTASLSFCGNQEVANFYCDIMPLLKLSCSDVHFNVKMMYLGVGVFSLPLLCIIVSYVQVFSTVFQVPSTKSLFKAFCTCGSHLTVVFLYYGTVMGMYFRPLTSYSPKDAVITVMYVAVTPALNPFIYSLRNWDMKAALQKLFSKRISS
# Procedure, shortened: as §1
# [13] = tested on: OR1A2 V205I
# Sequence of OR1A2 V205I (as listed by the source, stated change not applied): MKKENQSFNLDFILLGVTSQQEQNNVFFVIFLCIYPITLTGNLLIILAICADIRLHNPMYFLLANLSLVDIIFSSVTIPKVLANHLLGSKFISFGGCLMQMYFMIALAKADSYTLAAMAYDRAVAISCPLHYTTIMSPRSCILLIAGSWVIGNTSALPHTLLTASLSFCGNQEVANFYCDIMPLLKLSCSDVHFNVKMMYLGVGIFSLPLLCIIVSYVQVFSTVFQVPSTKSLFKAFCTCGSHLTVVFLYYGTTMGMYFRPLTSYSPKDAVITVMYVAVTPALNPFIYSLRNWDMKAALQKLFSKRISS
# Procedure, shortened: as §1
# [14] = tested on: OR1A2 V277T
# Sequence of OR1A2 V277T (as listed by the source, stated change not applied): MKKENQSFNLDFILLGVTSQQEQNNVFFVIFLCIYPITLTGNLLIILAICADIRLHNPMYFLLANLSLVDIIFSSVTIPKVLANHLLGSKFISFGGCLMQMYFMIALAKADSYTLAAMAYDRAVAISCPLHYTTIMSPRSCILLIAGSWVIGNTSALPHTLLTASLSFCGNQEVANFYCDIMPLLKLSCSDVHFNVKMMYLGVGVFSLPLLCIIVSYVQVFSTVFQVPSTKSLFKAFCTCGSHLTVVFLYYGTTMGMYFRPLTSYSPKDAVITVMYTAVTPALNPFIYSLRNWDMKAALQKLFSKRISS
# Procedure, shortened: as §1
# [15] = target: T9, OR1D4 (Homo sapiens) (UniProt P47884)
# T9 sequence (whole entry): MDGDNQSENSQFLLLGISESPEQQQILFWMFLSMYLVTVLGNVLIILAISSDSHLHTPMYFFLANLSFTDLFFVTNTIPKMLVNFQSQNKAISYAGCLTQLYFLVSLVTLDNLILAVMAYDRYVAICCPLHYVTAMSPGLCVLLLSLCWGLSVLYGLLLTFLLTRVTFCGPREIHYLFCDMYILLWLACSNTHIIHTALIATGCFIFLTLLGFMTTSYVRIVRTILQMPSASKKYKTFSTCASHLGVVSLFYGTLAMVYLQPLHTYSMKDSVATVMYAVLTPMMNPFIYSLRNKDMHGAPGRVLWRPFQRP
# Procedure, shortened: as §1
# [16] = target: OR1E3 (Homo sapiens) (UniProt Q8WZA6)
# Sequence of OR1E3 (Homo sapiens) (Q8WZA6 whole entry): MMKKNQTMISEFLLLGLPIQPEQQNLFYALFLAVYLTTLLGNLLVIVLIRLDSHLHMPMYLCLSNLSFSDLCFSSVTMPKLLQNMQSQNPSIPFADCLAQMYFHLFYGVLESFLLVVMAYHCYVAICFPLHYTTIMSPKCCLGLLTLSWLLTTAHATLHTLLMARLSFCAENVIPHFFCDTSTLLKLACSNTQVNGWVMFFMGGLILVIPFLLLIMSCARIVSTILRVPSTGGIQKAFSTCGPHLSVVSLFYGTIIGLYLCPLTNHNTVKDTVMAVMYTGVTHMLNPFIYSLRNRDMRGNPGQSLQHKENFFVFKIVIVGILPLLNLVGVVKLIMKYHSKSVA
# Procedure, shortened: as §1
# 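Note: active if original authors judged signal statistically different from baseline.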
smiles,measurement,setting,value
CC(CC=O)c1ccccc1 (stereo not given),odorant receptor agonist call,[1],active
CCc1ccc(CC(C)(C)C=O)cc1,odorant receptor agonist call,[1],active
CC(C)(C)c1ccc(OCC=O)cc1,odorant receptor agonist call,[1],active
CC1=C(O)C(=O)C(C)O1 (stereo not given),odorant receptor agonist call,[2],inactive
same,odorant receptor agonist call,[3],inactive
same,odorant receptor agonist call,[1],inactive
same,odorant receptor agonist call,[4],inactive
same,odorant receptor agonist call,[5],inactive
same,odorant receptor agonist call,[6],inactive
same,odorant receptor agonist call,[7],inactive
same,odorant receptor agonist call,[8],inactive
CC(C)=CCCC(C)CCO (stereo not given),odorant receptor agonist call,[9],inactive
same,odorant receptor agonist call,[10],inactive
same,odorant receptor agonist call,[11],inactive
same,odorant receptor agonist call,[12],inactive
same,odorant receptor agonist call,[13],inactive
same,odorant receptor agonist call,[14],inactive
O=C(O)CCc1ccccc1,odorant receptor agonist call,[1],inactive
CCC1OC(C)=C(O)C1=O (stereo not given),odorant receptor agonist call,[2],inactive
same,odorant receptor agonist call,[3],inactive
same,odorant receptor agonist call,[1],inactive
same,odorant receptor agonist call,[4],inactive
same,odorant receptor agonist call,[5],inactive
same,odorant receptor agonist call,[6],inactive
same,odorant receptor agonist call,[7],inactive
same,odorant receptor agonist call,[8],inactive
CCCCCC(=O)C(C)C(C)=O (stereo not given),odorant receptor agonist call,[2],inactive
same,odorant receptor agonist call,[3],inactive
same,odorant receptor agonist call,[1],inactive
same,odorant receptor agonist call,[15],inactive
same,odorant receptor agonist call,[4],inactive
same,odorant receptor agonist call,[5],inactive
same,odorant receptor agonist call,[6],inactive
same,odorant receptor agonist call,[8],inactive
CC(C=O)Cc1ccc(C(C)C)cc1 (stereo not given),odorant receptor agonist call,[1],active
CC1CCCCCCCCCCCCC(=O)C1 (stereo not given),odorant receptor agonist call,[2],inactive
same,odorant receptor agonist call,[3],inactive
same,odorant receptor agonist call,[15],inactive
same,odorant receptor agonist call,[4],inactive
same,odorant receptor agonist call,[6],inactive
same,odorant receptor agonist call,[16],inactive
same,odorant receptor agonist call,[8],inactive
CC=Cc1ccc(OC)cc1,odorant receptor agonist call,[1],inactive
O=CCCCc1ccccc1,odorant receptor agonist call,[1],active
CCC1OC(=O)C(O)=C1C (stereo not given),odorant receptor agonist call,[2],inactive
same,odorant receptor agonist call,[3],inactive
same,odorant receptor agonist call,[1],inactive
same,odorant receptor agonist call,[4],inactive
same,odorant receptor agonist call,[5],inactive
same,odorant receptor agonist call,[6],inactive
same,odorant receptor agonist call,[7],inactive
same,odorant receptor agonist call,[8],inactive
CC1=C(O)C(=O)OC1C (stereo not given),odorant receptor agonist call,[2],inactive
same,odorant receptor agonist call,[3],inactive
same,odorant receptor agonist call,[1],inactive
same,odorant receptor agonist call,[4],inactive
same,odorant receptor agonist call,[5],inactive
same,odorant receptor agonist call,[6],inactive
same,odorant receptor agonist call,[7],inactive
same,odorant receptor agonist call,[8],inactive
CCCC(S)CCOC(C)=O (stereo not given),odorant receptor agonist call,[2],inactive
same,odorant receptor agonist call,[3],inactive
same,odorant receptor agonist call,[1],inactive
same,odorant receptor agonist call,[4],inactive
same,odorant receptor agonist call,[5],inactive
same,odorant receptor agonist call,[6],inactive
same,odorant receptor agonist call,[7],inactive
same,odorant receptor agonist call,[8],inactive
CC(=O)c1c(C)c([N+](=O)[O-])c(C(C)(C)C)c([N+](=O)[O-])c1C,odorant receptor agonist call,[2],inactive
same,odorant receptor agonist call,[3],inactive
same,odorant receptor agonist call,[15],inactive
same,odorant receptor agonist call,[4],inactive
same,odorant receptor agonist call,[6],inactive
same,odorant receptor agonist call,[16],inactive
same,odorant receptor agonist call,[8],inactive

# Source: the M2OR odorant receptor database
